The record followed here is ChEMBL document CHEMBL1155278, “3,4-Diaryl-isoxazoles and -imidazoles as potent dual inhibitors of p38alpha mitogen activated protein kinase and casein kinase 1delta” (J Med Chem, 2009).

Assay [1] concerns the target Rho-associated protein kinase 2 (Homo sapiens) (UniProt O75116). Nature of the assay: Inhibition of ROCK2 assessed as residual activity at 10 uM by Cherenkov counting relative to control in presence of 20 uM ATP. The method, boiled down: (§1)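 Single-concentration profiling at 10 μM in a 78-kinase panel. Kinase activity is expressed as a percentage of control assays run without compound.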

Assay [2] has as its target T1, Serine/threonine-protein kinase D1 (Homo sapiens) (UniProt Q15139).
T1 sequence (whole entry): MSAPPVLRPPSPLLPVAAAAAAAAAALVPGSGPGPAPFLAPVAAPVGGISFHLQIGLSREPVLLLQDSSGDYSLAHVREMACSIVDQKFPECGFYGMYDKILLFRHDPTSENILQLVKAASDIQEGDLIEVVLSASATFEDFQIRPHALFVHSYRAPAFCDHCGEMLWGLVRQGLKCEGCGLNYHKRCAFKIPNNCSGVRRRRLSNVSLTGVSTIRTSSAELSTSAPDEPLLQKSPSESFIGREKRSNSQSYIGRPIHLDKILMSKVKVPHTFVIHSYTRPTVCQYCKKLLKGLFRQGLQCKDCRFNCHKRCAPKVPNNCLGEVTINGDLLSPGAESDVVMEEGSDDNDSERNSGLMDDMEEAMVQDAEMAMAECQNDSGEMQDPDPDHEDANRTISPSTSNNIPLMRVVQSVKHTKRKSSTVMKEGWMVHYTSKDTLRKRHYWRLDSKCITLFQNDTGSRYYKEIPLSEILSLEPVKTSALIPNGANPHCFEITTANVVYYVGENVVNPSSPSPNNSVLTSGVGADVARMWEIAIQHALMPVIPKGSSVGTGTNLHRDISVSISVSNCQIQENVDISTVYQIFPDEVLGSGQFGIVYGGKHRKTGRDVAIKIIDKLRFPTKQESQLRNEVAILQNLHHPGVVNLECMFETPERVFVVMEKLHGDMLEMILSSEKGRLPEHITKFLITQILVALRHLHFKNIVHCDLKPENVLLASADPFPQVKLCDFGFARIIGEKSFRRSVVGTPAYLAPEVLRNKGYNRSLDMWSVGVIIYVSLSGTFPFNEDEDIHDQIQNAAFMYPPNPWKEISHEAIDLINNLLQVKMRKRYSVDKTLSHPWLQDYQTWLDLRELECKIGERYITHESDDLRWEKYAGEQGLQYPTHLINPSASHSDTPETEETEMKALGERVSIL
Description: Inhibition of PKD1 assessed as residual activity at 10 uM by Cherenkov counting relative to control in presence of 50 uM ATP. The essentials:
as §1

The target in assay [3] is MAP kinase-interacting serine/threonine-protein kinase 2 (Homo sapiens) (UniProt Q9HBH9). Description: Inhibition of MNK2 assessed as residual activity at 10 uM by Cherenkov counting relative to control in presence of 50 uM ATP.
The target of assay [4] is MAP kinase-activated protein kinase 2 (Homo sapiens) (UniProt P49137). Description: Inhibition of MAPKAPK2 assessed as residual activity at 10 uM by Cherenkov counting relative to control in presence of 20 uM ATP.
Assay [5] in a line: Inhibition of PHK assessed as residual activity at 10 uM by Cherenkov counting relative to control.
Assay [6] concerns the target Homeodomain-interacting protein kinase 3 (Homo sapiens) (UniProt Q9H422). Nature of the assay: Inhibition of HIPK3 assessed as residual activity at 10 uM by Cherenkov counting relative to control. The method, boiled down: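 Single-point profiling at 10 µM in a panel of 78 protein kinases. Kinase activity is expressed as a percentage relative to control assays without compound.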

Assay [7] can be described thus: Inhibition of VEGFR assessed as residual activity at 0.1 uM by Cherenkov counting relative to control in presence of 20 uM ATP. The essentials: (§2)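 Single-concentration screen at 0.1 μM in a 76-kinase panel. ATP for each kinase was set near its Km for ATP. Residual activity is given as a percentage of control assays without compound, mean of n = 3 ± SD.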
For assay [8], the target named is Tyrosine-protein kinase BTK (Homo sapiens) (UniProt Q06187). Description: Inhibition of BTK assessed as residual activity at 0.1 uM by Cherenkov counting relative to control in presence of 50 uM ATP. The method, boiled down:
(§3)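 Single-concentration screen at 0.1 µM across a panel of 76 protein kinases. Each kinase was run at an ATP concentration approximating its ATP Km. Results are % mean residual activity versus control assays without compound (n = 3 ± SD).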

Assay [9] concerns the target Mitogen-activated protein kinase 13 (Homo sapiens) (UniProt O15264). Description: Inhibition of p38delta assessed as residual activity at 0.1 uM by Cherenkov counting relative to control. The essentials: as §2
In assay [10] the target is Ribosomal protein S6 kinase beta-1 (Homo sapiens) (UniProt P23443). Description: Inhibition of S6K1 assessed as residual activity at 0.1 uM by Cherenkov counting relative to control in presence of 20 uM ATP. The method, boiled down:
as §2

Assay [11] concerns the target MAP kinase-interacting serine/threonine-protein kinase 2 (Homo sapiens) (UniProt Q9HBH9). Description: Inhibition of MNK2 assessed as residual activity at 0.1 uM by Cherenkov counting relative to control in presence of 50 uM ATP. The essentials: (§4)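 Single-concentration selectivity screen at 0.1 μM against a panel of 76 protein kinases. Each kinase was run at an ATP level approximating its Km for ATP. Output is mean residual activity as % of the control assay without compound, n = 3 ± SD.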

In assay [12] the target is MAP kinase-activated protein kinase 2 (Homo sapiens) (UniProt P49137). Nature of the assay: Inhibition of MAPKAPK2 assessed as residual activity at 0.1 uM by Cherenkov counting relative to control in presence of 20 uM ATP. The essentials: as §4
A short description of assay [13]: Inhibition of CK2 assessed as residual activity at 0.1 uM by Cherenkov counting relative to control in presence of 5 uM ATP. The method, boiled down:
as §3

Assay [14] concerns the target SRSF protein kinase 1 (Homo sapiens) (UniProt Q96SB4). Description: Inhibition of SRPK1 assessed as residual activity at 0.1 uM by Cherenkov counting relative to control in presence of 50 uM ATP. The essentials: as §2

Sequence of MAP kinase-interacting serine/threonine-protein kinase 2 (Homo sapiens) (Q9HBH9 whole entry, looked up): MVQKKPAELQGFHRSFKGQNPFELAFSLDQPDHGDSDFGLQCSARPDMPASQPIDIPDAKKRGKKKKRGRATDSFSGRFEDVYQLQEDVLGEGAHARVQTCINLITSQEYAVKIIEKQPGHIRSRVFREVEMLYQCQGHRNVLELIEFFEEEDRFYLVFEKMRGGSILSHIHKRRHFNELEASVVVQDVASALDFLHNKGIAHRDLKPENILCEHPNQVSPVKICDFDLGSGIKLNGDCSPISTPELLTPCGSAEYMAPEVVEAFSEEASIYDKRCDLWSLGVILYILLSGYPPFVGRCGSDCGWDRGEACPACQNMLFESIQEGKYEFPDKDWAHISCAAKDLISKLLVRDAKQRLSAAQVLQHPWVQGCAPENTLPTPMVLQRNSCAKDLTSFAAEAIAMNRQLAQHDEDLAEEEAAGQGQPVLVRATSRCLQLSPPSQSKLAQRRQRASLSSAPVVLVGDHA
Sequence of MAP kinase-activated protein kinase 2 (Homo sapiens) (P49137 whole entry, looked up): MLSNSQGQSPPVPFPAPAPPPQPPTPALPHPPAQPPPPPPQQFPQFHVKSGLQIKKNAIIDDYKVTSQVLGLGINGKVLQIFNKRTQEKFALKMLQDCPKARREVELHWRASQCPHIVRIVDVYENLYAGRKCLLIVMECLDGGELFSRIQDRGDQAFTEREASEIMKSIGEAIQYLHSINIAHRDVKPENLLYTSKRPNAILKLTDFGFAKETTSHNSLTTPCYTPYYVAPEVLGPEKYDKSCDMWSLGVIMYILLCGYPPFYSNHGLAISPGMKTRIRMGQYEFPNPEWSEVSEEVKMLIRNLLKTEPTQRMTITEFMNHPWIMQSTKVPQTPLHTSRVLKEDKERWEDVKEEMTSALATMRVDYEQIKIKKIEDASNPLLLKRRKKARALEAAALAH
Sequence of Rho-associated protein kinase 2 (Homo sapiens) (O75116 whole entry, looked up): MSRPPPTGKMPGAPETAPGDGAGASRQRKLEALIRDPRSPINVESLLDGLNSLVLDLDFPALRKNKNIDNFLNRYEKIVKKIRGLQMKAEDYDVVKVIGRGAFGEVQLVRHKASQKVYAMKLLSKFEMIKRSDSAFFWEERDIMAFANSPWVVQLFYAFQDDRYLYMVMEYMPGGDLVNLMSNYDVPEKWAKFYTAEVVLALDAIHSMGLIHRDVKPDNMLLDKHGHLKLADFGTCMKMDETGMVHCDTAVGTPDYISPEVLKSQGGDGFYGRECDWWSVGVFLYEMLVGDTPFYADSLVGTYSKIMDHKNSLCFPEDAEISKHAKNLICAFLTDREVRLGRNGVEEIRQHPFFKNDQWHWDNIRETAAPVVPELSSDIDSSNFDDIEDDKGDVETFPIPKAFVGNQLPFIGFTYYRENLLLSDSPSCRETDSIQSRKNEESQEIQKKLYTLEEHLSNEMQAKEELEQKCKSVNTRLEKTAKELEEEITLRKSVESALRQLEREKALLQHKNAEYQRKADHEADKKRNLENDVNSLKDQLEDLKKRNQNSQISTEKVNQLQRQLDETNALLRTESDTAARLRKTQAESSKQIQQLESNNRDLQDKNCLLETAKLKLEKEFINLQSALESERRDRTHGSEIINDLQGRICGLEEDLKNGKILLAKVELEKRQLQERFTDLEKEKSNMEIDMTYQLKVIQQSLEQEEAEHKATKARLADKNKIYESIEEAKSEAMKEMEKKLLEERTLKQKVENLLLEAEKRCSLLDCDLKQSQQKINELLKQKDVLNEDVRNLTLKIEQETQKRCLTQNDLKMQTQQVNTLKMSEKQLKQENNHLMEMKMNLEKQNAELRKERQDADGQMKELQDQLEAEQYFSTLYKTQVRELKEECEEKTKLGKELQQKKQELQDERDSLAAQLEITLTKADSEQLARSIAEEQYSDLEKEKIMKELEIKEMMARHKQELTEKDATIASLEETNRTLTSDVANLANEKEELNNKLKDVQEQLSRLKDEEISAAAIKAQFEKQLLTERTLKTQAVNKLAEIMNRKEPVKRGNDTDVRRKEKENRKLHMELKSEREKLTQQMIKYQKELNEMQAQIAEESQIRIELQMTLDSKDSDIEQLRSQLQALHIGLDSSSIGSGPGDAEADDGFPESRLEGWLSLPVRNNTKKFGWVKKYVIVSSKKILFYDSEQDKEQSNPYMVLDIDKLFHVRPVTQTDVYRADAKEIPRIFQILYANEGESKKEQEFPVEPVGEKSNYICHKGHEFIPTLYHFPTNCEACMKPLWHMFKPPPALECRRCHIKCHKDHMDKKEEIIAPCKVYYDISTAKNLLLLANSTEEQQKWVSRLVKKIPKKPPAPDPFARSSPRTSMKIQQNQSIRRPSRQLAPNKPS
Sequence of Ribosomal protein S6 kinase beta-1 (Homo sapiens) (P23443 whole entry, looked up): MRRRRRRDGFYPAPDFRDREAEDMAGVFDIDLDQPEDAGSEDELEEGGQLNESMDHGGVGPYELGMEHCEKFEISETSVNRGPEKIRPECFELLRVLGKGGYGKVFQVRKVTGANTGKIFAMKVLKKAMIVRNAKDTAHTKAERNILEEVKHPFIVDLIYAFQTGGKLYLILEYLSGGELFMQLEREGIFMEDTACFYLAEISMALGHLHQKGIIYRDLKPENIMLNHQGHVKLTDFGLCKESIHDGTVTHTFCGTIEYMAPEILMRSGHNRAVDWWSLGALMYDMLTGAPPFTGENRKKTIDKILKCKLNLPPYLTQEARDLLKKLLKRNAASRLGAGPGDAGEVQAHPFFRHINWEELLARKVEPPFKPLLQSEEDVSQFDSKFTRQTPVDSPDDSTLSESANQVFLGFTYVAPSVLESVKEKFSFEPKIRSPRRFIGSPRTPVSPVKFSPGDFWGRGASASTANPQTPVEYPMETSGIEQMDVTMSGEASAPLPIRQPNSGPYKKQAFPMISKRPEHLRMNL
Sequence of Tyrosine-protein kinase BTK (Homo sapiens) (Q06187 whole entry): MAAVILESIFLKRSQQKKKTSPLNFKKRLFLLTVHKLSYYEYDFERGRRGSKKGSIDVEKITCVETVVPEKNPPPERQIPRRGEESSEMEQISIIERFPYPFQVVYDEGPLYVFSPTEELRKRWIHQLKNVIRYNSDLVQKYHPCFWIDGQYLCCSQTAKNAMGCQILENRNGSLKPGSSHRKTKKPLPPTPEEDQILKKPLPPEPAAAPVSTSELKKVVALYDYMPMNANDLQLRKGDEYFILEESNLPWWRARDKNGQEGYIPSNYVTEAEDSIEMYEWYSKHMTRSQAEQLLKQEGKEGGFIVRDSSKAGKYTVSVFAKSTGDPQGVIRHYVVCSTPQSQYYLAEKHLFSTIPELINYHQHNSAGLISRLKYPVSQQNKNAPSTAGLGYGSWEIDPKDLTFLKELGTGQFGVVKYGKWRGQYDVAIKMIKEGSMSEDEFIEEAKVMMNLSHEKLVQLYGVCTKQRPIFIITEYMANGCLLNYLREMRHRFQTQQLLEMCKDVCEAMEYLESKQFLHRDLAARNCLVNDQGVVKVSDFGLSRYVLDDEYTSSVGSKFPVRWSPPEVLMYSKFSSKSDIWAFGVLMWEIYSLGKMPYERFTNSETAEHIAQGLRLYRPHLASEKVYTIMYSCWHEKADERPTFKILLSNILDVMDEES
Sequence of SRSF protein kinase 1 (Homo sapiens) (Q96SB4 whole entry): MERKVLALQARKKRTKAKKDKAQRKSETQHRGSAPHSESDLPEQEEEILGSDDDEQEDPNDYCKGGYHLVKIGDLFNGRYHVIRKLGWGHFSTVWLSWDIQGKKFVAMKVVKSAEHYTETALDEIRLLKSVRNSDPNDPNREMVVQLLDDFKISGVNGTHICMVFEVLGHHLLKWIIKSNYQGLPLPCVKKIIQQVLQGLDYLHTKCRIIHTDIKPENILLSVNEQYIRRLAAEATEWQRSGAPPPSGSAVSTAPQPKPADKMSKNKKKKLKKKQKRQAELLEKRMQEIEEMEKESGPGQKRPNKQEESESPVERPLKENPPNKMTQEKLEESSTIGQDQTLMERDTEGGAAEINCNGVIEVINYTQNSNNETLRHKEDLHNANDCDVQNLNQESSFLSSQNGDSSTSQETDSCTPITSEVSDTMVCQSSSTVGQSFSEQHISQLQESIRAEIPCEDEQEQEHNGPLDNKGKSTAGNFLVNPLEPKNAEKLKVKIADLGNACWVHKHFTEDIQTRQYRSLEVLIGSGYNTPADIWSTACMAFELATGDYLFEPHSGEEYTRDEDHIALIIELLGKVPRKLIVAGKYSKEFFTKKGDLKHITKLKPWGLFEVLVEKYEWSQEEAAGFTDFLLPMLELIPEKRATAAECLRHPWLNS
Sequence of Mitogen-activated protein kinase 13 (Homo sapiens) (O15264 whole entry): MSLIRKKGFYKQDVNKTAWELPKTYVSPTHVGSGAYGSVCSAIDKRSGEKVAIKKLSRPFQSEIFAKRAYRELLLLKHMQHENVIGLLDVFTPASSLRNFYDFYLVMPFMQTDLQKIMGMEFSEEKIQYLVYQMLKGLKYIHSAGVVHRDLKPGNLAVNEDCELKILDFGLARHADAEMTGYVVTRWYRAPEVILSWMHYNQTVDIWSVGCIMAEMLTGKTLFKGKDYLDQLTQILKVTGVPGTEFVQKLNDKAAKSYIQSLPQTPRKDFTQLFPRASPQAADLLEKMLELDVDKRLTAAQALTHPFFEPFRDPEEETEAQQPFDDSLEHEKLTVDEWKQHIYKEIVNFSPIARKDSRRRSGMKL

Turning to `CC(C)c1noc(-c2ccc(F)cc2)c1-c1ccncc1`, the Activity in assay [1] came out at 77%; in [2], 89%; in assay [3] it was 101%; in assay [4], 100%; in assay [5], 99%; in assay [6] it was 100%.
In the case of `CC(C)c1onc(-c2ccc(F)cc2)c1-c1ccncc1`, the Activity was determined as 76% in assay [1]; 60% in assay [2]; 110% in assay [3]; 105% in [4]; 96% in [5]; 92% in assay [6].
For the compound `COc1ccc(/C=C/C(=O)Nc2cc(-c3[nH]c([S+](C)[O-])nc3-c3ccc(F)cc3)ccn2)c(OC)c1` (stereo not drawn), the Activity in assay [7] is 46%; in [8] it was 105%; in [9] it was 100%; in assay [10] it was 74%; in assay [11], 88%; in [12], 78%. For the same compound, the results for the Activity in assay [13] and in assay [14] were 122% and 97%, respectively.
Consider `COc1ccc(/C=C/C(=O)Nc2cc(-c3[nH]c(SC)nc3-c3ccc(F)cc3)ccn2)c(OC)c1`, for which the Activity in assay [7] amounted to 33%; in [8], 92%; in assay [9], 90%; in assay [10], 67%; in assay [11] it was 85%; in [12] it was 82%. The Activity in [13] was determined as 115%; in [14], 91%.
